≈ marks a conversion by molar mass, not a printed value. Calls of active or inactive are those of the source. The rule behind the calls is not given here.
Experiments:
Leishmania infantum [1] = assay: Antileishmanial activity against intracellular Leishmania infantum chagasi MHOM/BR/00/1669 amastigotes infected in mouse RAW264.7 cells assessed as inhibition of parasite growth after 48 hrs; type: functional, organism-based; conditions: chagasi MHOM/BR/00/1669, RAW264.7, 48 h
Outline: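 RAW 264.7 macrophages (4×10^5/well, RPMI-1640 + 10% FBS) adhered for 24 h, then infected with promastigotes at 1:10 for 2 h. Non-adherent parasites rinsed off and cells held 72 h. Compounds added from ethanol stocks in six two-fold dilutions for 48 h at 37 °C, 5% CO2. Amastigotes detected by cell ELISA (saponin permeabilization, rabbit anti-Leishmania serum 1:500, peroxidase anti-rabbit, OPD, 492 nm).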

[2] = Cytotoxicity against mouse RAW264.7 cells assessed as cell survival at 100 ug/ml after 48 hrs by MTT assay; type: cell-based; conditions: read-out: Survival
Outline: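 RAW 264.7 cells were seeded at 4×10^4/well. Compounds were dissolved at 0.2% in ethanol and diluted in M199 medium, highest concentration 100 µg/mL. Cells were exposed for 48 h at 37 °C in humidified 5% CO2, with […] vehicle controls. Viability was read by MTT.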

Leishmania infantum [3] = assay: Antileishmanial activity against axenically cultured Leishmania infantum chagasi MHOM/BR/00/1669 promastigotes assessed as inhibition of parasite growth after 24 hrs; conditions: chagasi MHOM/BR/00/1669, 24 h
Leishmania infantum [4] = assay: Antileishmanial activity against intracellular Leishmania infantum chagasi MHOM/BR/00/1669 amastigotes infected in BALB/c mouse assessed as inhibition of parasite growth in liver at 100 mg/kg, ip once daily treated after 30 days post infection for 30 days; type: functional, organism-based; parameters: dose 100 mg/kg
Outline: (§1)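 Male BALB/c mice, 21 days old, infected IP with 1×10^7 Ficoll-purified metacyclic promastigotes; infection confirmed by liver and spleen imprints at 35 days. Compounds given IP at 100 mg/kg once daily for 30 days, 0.5 mL injected, n = 5 per group. Controls were Glucantime (80 mg/Kg intramuscular) and water. Liver and spleen collected afterwards; amastigotes detected qualitatively by anti-Leishmania immunohistochemistry with DAB.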

Leishmania infantum [5] = assay: Antileishmanial activity against intracellular Leishmania infantum chagasi MHOM/BR/00/1669 amastigotes infected in BALB/c mouse assessed as inhibition of parasite growth in spleen at 100 mg/kg, ip once daily treated after 30 days post infection for 30 days; type: functional, organism-based; parameters: dose 100 mg/kg; outline: as §1

Row | Compound | EC50 (Leishmania infantum [1]) [µg/mL] | viability at 48 h, 100 ug/ml [2] [%] | EC50 (Leishmania infantum [3]) [µg/mL] | Activity (Leishmania infantum [4]) | Activity (Leishmania infantum [5])
1 | C=CCc1ccc(O)c(OC)c1 [EUGENOL] | 20.8 (≈ 127 µM) | 29 | 56.1 (≈ 342 µM) | – | –
2 | C=CCc1ccc(OC(C)=O)c(OC)c1 [EUGENYL ACETATE] | 18.5 | > 100 | 23.2 | Active | Active
3 | MEGLUMINE ANTIMONATE | – | – | – | – | inactive
4 | N=C(N)c1ccc(OCCCCCOc2ccc(C(=N)N)cc2)cc1 [PENTAMIDINE] | – | 85.6 | 5.3 (≈ 15.6 µM) | – | –
5 | Cc1ccc(C(C)C)c(OC(=O)c2ccccc2)c1 | 15.1 (≈ 59.3 µM) | 63.6 | 8.67 (≈ 34.1 µM) | Active | Active
6 | C=CCc1ccc(OC(=O)c2ccccc2)c(OC)c1 [EUGENYL BENZOAT] | 14.9 (≈ 55.6 µM) | 97.7 | 10.6 (≈ 39.4 µM) | Active | Active
7 | CC(=O)Oc1cc(C)ccc1C(C)C | 10.9 (≈ 57 µM) | > 100 | 9.07 (≈ 47.2 µM) | Active | inactive
8 | C[C@@H]1[C@H](O)[C@@H](C)/C=C/C=C/C=C/C=C/C=C/C=C/C=C/[C@H](O[C@@H]2O[C@H](C)[C@@H](O)[C@H](N)[C@@H]2O)C[C@@H]2O[C@](O)(C[C@@H](O)C[C@@H](O)[C@H](O)CC[C@@H](O)C[C@@H](O)CC(=O)O[C@H]1C)C[C@H](O)[C@H]2C(=O)O [AMPHOTERICIN B] | 20.4 (≈ 22.1 µM) | 98.5 | – | – | –
9 | Cc1ccc(C(C)C)c(O)c1 [THYMOL] | 23.9 (≈ 159 µM) | 36.5 | – | – | –
